pEC50, pIC50: −log10 of the molar value.
Columns and labels:
MCF7 [1] = test: Effective concentration against human ER positive MCF-7 breast cancer cell line evaluated by luciferase assay; type: functional, cell-based
Outline: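 ER-positive MCF-7 cells stably transfected with the ERE_wtc-luc reporter plasmid (MCF-7 2a). Cells were exposed to the compound over a concentration range. ER binding to the estrogen response element drives luciferase expression, which was measured to build concentration–activation curves relative to estradiol. EC50 was taken from these curves.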

[2] = molecular target: Prostaglandin G/H synthase 1 (Ovis aries) (UniProt P05979); test: Inhibitory concentration against ovine cyclooxygenase-1 evaluated by enzyme linked immunosorbent assay
MCF7 [3] = test: Treatment upon control (T/C) against hormone dependent MCF-7 breast cancer cells at 10 uM concentration; conditions: Homo sapiens

`CCc1c(-c2ccc(O)cc2)nc(-c2ccc(O)cc2)n1-c1ccc(O)cc1` was tested, and the pEC50 (MCF7 [1]) was 7.11 and the pIC50 [2] was less than 3.70.

`Oc1ccc(-c2nc(-c3ccc(O)cc3Cl)cn2-c2ccc(O)cc2)cc1` was tested, and the T/C at 10 µM (MCF7 [3]) was 50% and the pIC50 [2] was 5.08.

`Oc1ccc(-n2cc(-c3ccc(O)cc3Cl)nc2-c2ccc(O)cc2Cl)cc1` gave a T/C at 10 µM (MCF7 [3]) of 0% and a pIC50 [2] of 5.08.

Compound `Oc1ccc(-c2cn(-c3ccc(O)cc3)c(-c3ccc(O)cc3)n2)cc1` has a pIC50 [2] of 4.91.

Work on `C[C@]12CC[C@@H]3c4ccc(O)cc4CC[C@H]3[C@@H]1CC[C@@H]2O` [ESTRADIOL] yielded a pEC50 (MCF7 [1]) of 10.10.

Source: ChEMBL document CHEMBL1141119, “Synthesis and pharmacological evaluation of 1H-imidazoles as ligands for the estrogen receptor and cytotoxic inhibitors of the cyclooxygenase” (J Med Chem, 2005)
